# The list is not random: actives were taken first. Their share in the collection is about 3.7%.
# UPR CHOP act = activators of apoptotic CHOP UPR arm, primary screen, cell-based, CHO-CHOP luciferase reporter, luminescence, uHTS; UPR activation; percent of tunicamycin response over DMSO baseline; AID 449763, 2010; actives 0.34% (n = 330,000); activation, % at 10 µM;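 active means at 10 µM dose, activation of 40% or more, normalized to positive control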;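 further: 100% = tunicamycin at 10 µg/mL and 0% = DMSO alone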
#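 Test system: CHO CHOP reporter cells. Input: 500 CHO-CHOP cells per well. Medium: F12 with 10% FBS. Technique: luciferase luminescence. Measure: percent activation relative to tunicamycin control. Dosing: 10 µM compound, 0.5% DMSO. Timing: 16-18 h cell attachment, then 6 h compound exposure, 37 °C.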
# XBP1 UPR activ = activators of adaptive XBP1 UPR arm, primary screen, cell-based, CHO-XBP1 luciferase reporter, luminescence, uHTS | IRE1-XBP1 UPR activation; percent of tunicamycin response, DMSO as zero | activation, % at 20 µM | actives 0.33% (n = 330,000) | AID 463104, 2010;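 active means versus positive control, 20 µM dose yields 30% or more activation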;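 further: 100% = tunicamycin at 10 µg/mL and 0% = DMSO only wells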
#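 Material – CHO cell line with stable XBP1 luciferase reporter · Buffer or medium – F12 plus 10% FBS · Compound – single point, 20 µM final compound, 1% DMSO · Schedule – 16-18 h cell attachment at 37 °C, then 6 h compound exposure · Signal – Steady-Glo luminescence read · Benchmarks – high control tunicamycin 10 µg/mL final, low control DMSO vehicle only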
# B2AR ag = beta2AR agonists driving receptor internalization, primary screen, cell-based, FAP fluorogen, flow cytometry; Beta-2 adrenergic receptor (Homo sapiens), P07550; Am2.2-beta2AR cells; response, % (test concentration not listed); actives 0.43% (n = 340,000); AID 504454, 2011;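 active means response above a set limit, near 3 SD of response in nonfluorescent compounds, cut at about 42% in these data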
# Target sequence (P07550 whole entry, looked up): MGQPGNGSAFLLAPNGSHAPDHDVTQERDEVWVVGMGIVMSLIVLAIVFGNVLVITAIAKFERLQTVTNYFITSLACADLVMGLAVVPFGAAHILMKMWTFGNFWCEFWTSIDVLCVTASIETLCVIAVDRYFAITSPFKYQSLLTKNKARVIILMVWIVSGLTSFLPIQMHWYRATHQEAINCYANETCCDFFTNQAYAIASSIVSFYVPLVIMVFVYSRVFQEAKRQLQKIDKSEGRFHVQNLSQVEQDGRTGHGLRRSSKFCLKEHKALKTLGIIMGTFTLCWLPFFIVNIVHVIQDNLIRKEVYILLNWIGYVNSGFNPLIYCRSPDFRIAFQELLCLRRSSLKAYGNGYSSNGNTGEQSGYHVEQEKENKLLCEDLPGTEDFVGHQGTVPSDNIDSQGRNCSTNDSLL
# MDM2 E3 inh = MDM2-luciferase reporter signal enhancers, primary screen, MDM2 E3 ligase inhibitor project, cell-based, luminescence, 1536-well; actives 0.11% (n = 210,000); cell-based MDM2 ubiquitination luciferase reporter, 2 h; 0 = plate control, 100 = twice control, blank-subtracted; E3 ubiquitin-protein ligase Mdm2 (Homo sapiens), Q00987; signal enhancement, % at 5 µM;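 active means signal enhancement of 30% or more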;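 further: luminescence tracks abundance of the self-degrading MDM2-luciferase fusion protein; higher signal means inhibition of MDM2 E3 ligase activity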
#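 Test system: mammalian cells stably expressing self-ubiquitinating, self-degrading MDM2 E3–luciferase fusion; Amount: 2000 cells in each well; Medium: DMEM; Schedule: 4 h settle plus 2 h compound, 37 °C; Technique: SteadyLite luciferase luminescence after 15 min room-temperature reagent incubation; Benchmarks: plate control and blank wells.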
# Mdm2-MdmX inh = inhibitors of human Mdm2-MdmX association, primary screen, cell-based, luminescence, split luciferase, SaOS-2, uHTS. Protein Mdm4 (Homo sapiens) + E3 ubiquitin-protein ligase Mdm2 (Homo sapiens), …. SaOS-2 split-luciferase Mdm2/MdmX complementation. inhibition, % at 8 µM. actives 3% (n = 330,000);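 active means inhibition of at least 50% at 8 µM in the primary screen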
# Dynein transport = inhibitors of GR-EGFP nuclear translocation, primary screen, dynein cargo transport inhibitor project, imaging, high-content, 3617.4 mouse cells. z-score, hits read low. AID 1381, 2008. actives 0.47% (n = 220,000). test concentration mostly 20 µM; stimulated with dexamethasone, 1 µM; active compounds read low;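 active means plate z-score of nuclear minus cytoplasmic receptor signal below a set negative limit, without overly bright fluorescence or cell loss, cut at about -3.5 in these data, passing the limit was not always enough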;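 further: z-score of nuclear minus cytoplasmic ring GR-EGFP intensity difference per well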
#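 Buffer or medium – tet-free medium with charcoal-stripped serum · Signal – automated 10x imaging of fixed Hoechst-stained cells · Also added – dexamethasone agonist, 1.0 µM final, for 30 min · Incubation – induction 48 h, compound 1 h, agonist 30 min · Read-out – GR-EGFP nuclear translocation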
# Beta2AR ag CP1 = beta2AR agonists via receptor internalization, confirmation, cell-based, FAP fluorogen, flow cytometry, single point, cherry pick 1; percent response (surface receptor), % at 10 µM; AID 540358, 2011; Am2.2-beta2AR cells, FAP surface receptor; active compounds read low; shares compounds with B2AR ag; actives 25% (n = 1,100);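 active means surface receptor percent response at or below 58%, roughly 3 SD from nonfluorescent compounds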
# B2AR FAP counter = flagged in Am2.2 fluorescence counterscreen for beta-2AR agonists; calls only at 10 µM; 1,100 tested, under 10 active; shares compounds with B2AR ag; Am2.2 cells, FAP fluorogen flow cytometry; active compounds read low;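 active means percent response below a set limit in fluorescence channel 1 and below 50% in channel 8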
# Starred values were filed as active, the others as inactive; i = inactive; · = no result shown; + = active, no number; ! = a repeat was not active.
SMILES,UPR CHOP act,XBP1 UPR activ,B2AR ag,MDM2 E3 inh,Mdm2-MdmX inh,Dynein transport,Beta2AR ag CP1,B2AR FAP counter
CCOCCCNC(=S)N1CCN(Cc2ccc3c(c2)OCO3)CC1,-0.8,1.6,-4.2,2.5,8.8,-0.455,·,·
CN(CC(=O)N1CCN(c2ccccn2)CC1)S(=O)(=O)c1ccccc1,-1.3,-0.9,50.7*,-8.3,4.4,-1.01,59.4,i
Cc1ccc(NC(=O)c2ccc3c(c2)C(=O)N(CC2CCCO2)C3=O)cc1C (stereo unspecified),7.7,-2.3,7.1,-10.8,13.9,0.727,113.0,i
Cc1ccc(-n2nc3c(=O)n(CCCC(=O)NCC(C)c4ccccc4)nc(C)c3c2C)cc1 (stereo unspecified),0.3,4.0,-4.8,·,37.7,·,·,·
CCN(CC)c1ccc2cc(-c3nc4ccccc4n3C)c(=O)oc2c1,·,·,24.5,-7.5,·,1.7,·,·
COc1cccc(/C=C/c2nc(C#N)c(NCC(C)C)o2)c1,2.3,-0.1,-2.1,·,0.4,·,·,·
O=C(CSc1nc2ccccc2o1)N/N=C/c1ccc(O)c(O)c1,18.3,21.7,-1.1,·,-44.5,-0.945,·,·
O=C(O)c1cc(O)ccc1NC(=O)c1cccc2ccccc12,0.4,-4.0,69.1*,-3.7,4.7,-1.19,111.8,i
COC(=O)c1ccc2c(=O)[nH]c(CSc3nc(-c4ccc(F)cc4)cs3)nc2c1,-0.2,-0.2,63.5*,-5.5,22.1,0.041,105.5,i
Cc1ccc(C)c(OCc2cc(C(=O)N(C)Cc3nccs3)no2)c1,1.7,1.4,9.7,·,-21.4,·,·,·
COC(=O)c1ccccc1NC(=O)Cn1nnc(-c2ccc(OC)cc2)n1,-0.2,1.7,-11.6,·,21.4,0.0341,94.0,i
Cc1ccc2c(c1)C(=O)C(=O)N2CCCOc1ccccc1C,4.0,25.2,42.3*,4.1,29.3,-0.593,91.3,i
c1ccc(-c2nnsc2-c2ccccc2)cc1,1.8,0.1,0.7,·,-24.2,·,·,·
CNc1nc(-c2c(C)[nH]c3ccc(OC)cc23)cs1,0.4,5.0,59.7*,·,15.8,·,93.5,i
COc1ccc2c(c1)c1c(n2C)[C@@H]2CC=C(CO)[C@@H](C1)N2C,0.0,-2.8,-3.5,·,3.6,·,·,·
COC(=O)N/N=C/c1cc(Br)ccc1O,2.5,0.9,4.4,-21.7,9.9,-0.0339,·,·
Cc1c(Cl)cccc1NC(=O)C1=COCCO1,0.6,0.1,-0.6,·,13.7,·,·,·
COc1cc(C(=O)OCCN2CCOCC2)cc(OC)c1OC,0.8,-2.0,6.9,-31.8,7.8,0.954,·,·
COc1cc(NC(=S)N2CCN(S(=O)(=O)c3ccccc3)CC2)cc(OC)c1,-1.0,-2.8,3.1,·,19.0,·,·,·
Cc1cccc(C(C)C)c1NC(=O)Cc1ccc(S(=O)(=O)N2CCOCC2)s1,2.6,-2.9,-5.0,·,-9.5,·,·,·
CCOc1ccc(/C=C/C(=O)c2ccccc2)cc1OC,7.3,-1.7,10.4,-6.7,10.0,-2.44,·,·
COC(=O)CSc1nc(N)c(C#N)c(-c2ccc(O)cc2)c1C#N,1.3,0.9,67.2*,-0.8,3.4,-0.59,76.0,i
COCCn1c(SCc2nnc(-c3ccccc3)o2)nc2sc3c(c2c1=O)CCC3,·,·,121.1*,-1.0,·,-0.073,129.8,i
CCCC(=O)Nc1nnc(S(=O)(=O)N(CC)c2ccc(OC)cc2)s1,0.1,-2.8,-3.1,·,11.2,·,·,·
CCOC(=O)Cn1nnnc1CN(Cc1ccccc1)Cc1cc2cc(CC)ccc2[nH]c1=O,3.3,-1.3,100.2*,-18.3,11.0,0.558,62.5,i
SMILES,UPR CHOP act,XBP1 UPR activ,B2AR ag,MDM2 E3 inh,Mdm2-MdmX inh,Dynein transport,Beta2AR ag CP1,B2AR FAP counter
COc1ccc(-n2ncc3c(N4CCC(C)CC4)ncnc32)cc1,1.6,-3.1,10.0,·,25.0,·,·,·
Fc1cccc(Cc2noc(CN3CCC(c4ccncc4)CC3)n2)c1,0.2,3.1,-2.4,-9.4,27.9,0.394,·,·
COc1ccc(NC(=O)Cn2ncc(Cl)c(Cl)c2=O)cc1S(=O)(=O)N1CCOCC1,·,·,16.5,2.9,·,-2.68,·,·
Cc1cc(Nc2ccccc2)nn1C(=O)c1ccccc1,-0.2,0.2,0.2,-3.5,-6.2,-0.114,·,·
Cc1cccc2sc(N(CCCN(C)C)C(=O)CN3C(=O)c4ccccc4C3=O)nc12,-0.5,0.1,15.5,-15.6,3.7,-0.28,·,·
CCOC(=O)c1nn(-c2ccc(F)cc2)cc1O,1.7,0.7,5.1,-11.8,13.0,-0.507,·,·
C[C@H](NC(=O)[C@@H]1Cc2ccccc2CN1C(=O)OC(C)(C)C)C(=O)NCc1ccco1,-1.0,-3.9,-11.9,·,7.8,·,·,·
O=C(c1cc2c(=O)n3ccccc3nc2s1)N1CCN(Cc2ccc3c(c2)OCO3)CC1,1.9,0.6,74.2*,-3.8,-0.6,-0.96,24.0*,i
CCCCC1(CO)C(=O)N(c2ccccc2)N(c2ccccc2)C1=O,0.8,-2.2,-3.3,-9.2,7.3,1.61,·,·
COCCn1c(C)c(C)c2c(NCCc3ccccc3)ncnc21,-2.9,-8.6,2.6,·,46.0,·,·,·
CN(C)c1nc(=NCc2ccco2)ss1,·,·,11.7,36.5*,·,-3.18,110.9,i
COCCCNC(=O)C[C@H]1C[C@H](C(=O)N2CCCCC2)[C@@]2(CCc3ccccc3)c3[nH]c4cc(-c5ccco5)ccc4c3CCN2C1=O,2.3,9.0,12.9,·,46.8,·,·,·
